# Test system: Fibroblast
# Experiment: Multiplex assay against human fibroblast
# Format: toxicity, cell-based
# Summary of the method: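 On a CQ1 microscope at 37°C and 5% CO2, live cells were imaged after compound addition. They had been stained at seeding with Hoechst33342, BioTracker Green Microtubule Cytoskeleton Dye, MitoTracker Red and Annexin V Alexa Fluor 680. CellPathfinder machine-learning gating assigned cells to Hoechst high-intensity objects or normal cells, normal cells to healthy, pyknosed or fragmented nuclei, and pyknosed cells to mitotic or apoptotic. Tubulin, mitochondrial-mass and membrane-permeability phenotypes are per cents of healthy-nucleus cells.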
# [1] = 12 h, 1 µM, compound concentration 1 uM, replicate 1
# [2] = 12 h, 1 µM, compound concentration 1 uM, replicate 2
# [3] = 12 h, 10 µM, compound concentration 10 uM, replicate 1
# [4] = 12 h, 10 µM, compound concentration 10 uM, replicate 2
# [5] = 24 h, 1 µM, compound concentration 1 uM, replicate 1
# [6] = 24 h, 1 µM, compound concentration 1 uM, replicate 2
# [7] = 24 h, 10 µM, compound concentration 10 uM, replicate 1
# [8] = 24 h, 10 µM, compound concentration 10 uM, replicate 2
# [9] = 48 h, 1 µM, compound concentration 1 uM, replicate 1
# [10] = 48 h, 1 µM, compound concentration 1 uM, replicate 2
# [11] = 48 h, 10 µM, compound concentration 10 uM, replicate 1
# [12] = 48 h, 10 µM, compound concentration 10 uM, replicate 2
smiles,measurement,setting,value
Cc1cc(C)c(S(=O)(=O)N(Cc2ccc(-c3cccc(S(C)(=O)=O)c3)cc2)Cc2ccc(C(F)(F)F)o2)c(C)c1,Population Apoptotic (%),[1],68%
same,Population Fragmented Nuclei (%),[1],20%
same,Population Healthy Nuclei (%),[1],45%
same,Population Hoechst High Intensity Objects (%),[1],8%
same,Population Membrane Permeable-Phenotype (%),[1],19%
same,Population Mitochondria Different-Phenotype (%),[1],8%
same,Population Mitotic Cells (%),[1],32%
same,Population Normal (%),[1],91%
same,Population Pyknosed Nuclei (%),[1],34%
same,Population Tubulin-Different-Phenotype (%),[1],55%
same,Total Cell Count,[1],161
same,Population Apoptotic (%),[2],66%
same,Population Fragmented Nuclei (%),[2],15%
same,Population Healthy Nuclei (%),[2],80%
same,Population Hoechst High Intensity Objects (%),[2],6%
same,Population Membrane Permeable-Phenotype (%),[2],3%
same,Population Mitochondria Different-Phenotype (%),[2],21%
same,Population Mitotic Cells (%),[2],33%
same,Population Normal (%),[2],93%
same,Population Pyknosed Nuclei (%),[2],3%
same,Population Tubulin-Different-Phenotype (%),[2],27%
same,Total Cell Count,[2],72
same,Population Apoptotic (%),[3],51%
same,Population Fragmented Nuclei (%),[3],40%
same,Population Healthy Nuclei (%),[3],27%
same,Population Hoechst High Intensity Objects (%),[3],45%
same,Population Membrane Permeable-Phenotype (%),[3],25%
same,Population Mitochondria Different-Phenotype (%),[3],7%
same,Population Mitotic Cells (%),[3],48%
same,Population Normal (%),[3],54%
same,Population Pyknosed Nuclei (%),[3],31%
same,Population Tubulin-Different-Phenotype (%),[3],74%
same,Total Cell Count,[3],179
same,Population Apoptotic (%),[4],0%
same,Population Fragmented Nuclei (%),[4],14%
same,Population Healthy Nuclei (%),[4],77%
same,Population Hoechst High Intensity Objects (%),[4],22%
same,Population Membrane Permeable-Phenotype (%),[4],3%
same,Population Mitochondria Different-Phenotype (%),[4],3%
same,Population Mitotic Cells (%),[4],100%
same,Population Normal (%),[4],77%
same,Population Pyknosed Nuclei (%),[4],8%
same,Population Tubulin-Different-Phenotype (%),[4],11%
same,Total Cell Count,[4],81
same,Population Apoptotic (%),[5],45%
same,Population Fragmented Nuclei (%),[5],21%
same,Population Healthy Nuclei (%),[5],64%
same,Population Hoechst High Intensity Objects (%),[5],9%
same,Population Membrane Permeable-Phenotype (%),[5],25%
same,Population Mitochondria Different-Phenotype (%),[5],6%
same,Population Mitotic Cells (%),[5],54%
same,Population Normal (%),[5],90%
same,Population Pyknosed Nuclei (%),[5],14%
same,Population Tubulin-Different-Phenotype (%),[5],58%
same,Total Cell Count,[5],171
same,Population Apoptotic (%),[6],0%
same,Population Fragmented Nuclei (%),[6],14%
same,Population Healthy Nuclei (%),[6],80%
same,Population Hoechst High Intensity Objects (%),[6],1%
same,Population Membrane Permeable-Phenotype (%),[6],5%
same,Population Mitochondria Different-Phenotype (%),[6],18%
same,Population Mitotic Cells (%),[6],100%
same,Population Normal (%),[6],98%
same,Population Pyknosed Nuclei (%),[6],5%
same,Population Tubulin-Different-Phenotype (%),[6],32%
same,Total Cell Count,[6],86
same,Population Apoptotic (%),[7],77%
same,Population Fragmented Nuclei (%),[7],34%
same,Population Healthy Nuclei (%),[7],46%
same,Population Hoechst High Intensity Objects (%),[7],42%
same,Population Membrane Permeable-Phenotype (%),[7],31%
same,Population Mitochondria Different-Phenotype (%),[7],18%
same,Population Mitotic Cells (%),[7],22%
same,Population Normal (%),[7],57%
same,Population Pyknosed Nuclei (%),[7],18%
same,Population Tubulin-Different-Phenotype (%),[7],72%
same,Total Cell Count,[7],166
same,Population Apoptotic (%),[8],14%
same,Population Fragmented Nuclei (%),[8],15%
same,Population Healthy Nuclei (%),[8],71%
same,Population Hoechst High Intensity Objects (%),[8],10%
same,Population Membrane Permeable-Phenotype (%),[8],5%
same,Population Mitochondria Different-Phenotype (%),[8],10%
same,Population Mitotic Cells (%),[8],85%
same,Population Normal (%),[8],89%
same,Population Pyknosed Nuclei (%),[8],13%
same,Population Tubulin-Different-Phenotype (%),[8],15%
same,Total Cell Count,[8],109
same,Population Apoptotic (%),[9],72%
same,Population Fragmented Nuclei (%),[9],30%
same,Population Healthy Nuclei (%),[9],58%
same,Population Hoechst High Intensity Objects (%),[9],8%
same,Population Membrane Permeable-Phenotype (%),[9],16%
same,Population Mitotic Cells (%),[9],27%
same,Population Normal (%),[9],91%
same,Population Pyknosed Nuclei (%),[9],11%
same,Population Tubulin-Different-Phenotype (%),[9],40%
same,Total Cell Count,[9],178
same,Population Apoptotic (%),[10],66%
same,Population Fragmented Nuclei (%),[10],17%
same,Population Healthy Nuclei (%),[10],79%
same,Population Hoechst High Intensity Objects (%),[10],10%
same,Population Membrane Permeable-Phenotype (%),[10],18%
same,Population Mitochondria Different-Phenotype (%),[10],2%
same,Population Mitotic Cells (%),[10],33%
same,Population Normal (%),[10],89%
same,Population Pyknosed Nuclei (%),[10],2%
same,Population Tubulin-Different-Phenotype (%),[10],32%
same,Total Cell Count,[10],114
same,Population Apoptotic (%),[11],100%
same,Population Fragmented Nuclei (%),[11],47%
same,Population Healthy Nuclei (%),[11],49%
same,Population Hoechst High Intensity Objects (%),[11],40%
same,Population Membrane Permeable-Phenotype (%),[11],45%
same,Population Mitochondria Different-Phenotype (%),[11],3%
same,Population Mitotic Cells (%),[11],0%
same,Population Normal (%),[11],59%
same,Population Pyknosed Nuclei (%),[11],2%
same,Population Tubulin-Different-Phenotype (%),[11],63%
same,Total Cell Count,[11],192
same,Population Fragmented Nuclei (%),[12],21%
same,Population Healthy Nuclei (%),[12],77%
same,Population Hoechst High Intensity Objects (%),[12],12%
same,Population Membrane Permeable-Phenotype (%),[12],5%
same,Population Normal (%),[12],87%
same,Population Pyknosed Nuclei (%),[12],1%
same,Population Tubulin-Different-Phenotype (%),[12],22%
same,Total Cell Count,[12],86
COC(=N)c1nc2ccc3ncnc(Nc4ccc(OC)cc4F)c3c2s1,Population Apoptotic (%),[1],55%
same,Population Fragmented Nuclei (%),[1],30%
same,Population Healthy Nuclei (%),[1],60%
same,Population Hoechst High Intensity Objects (%),[1],17%
same,Population Membrane Permeable-Phenotype (%),[1],3%
same,Population Mitochondria Different-Phenotype (%),[1],3%
same,Population Mitotic Cells (%),[1],44%
same,Population Normal (%),[1],82%
same,Population Pyknosed Nuclei (%),[1],9%
same,Population Tubulin-Different-Phenotype (%),[1],1%
same,Total Cell Count,[1],119
same,Population Apoptotic (%),[2],28%
same,Population Fragmented Nuclei (%),[2],50%
same,Population Healthy Nuclei (%),[2],34%
same,Population Hoechst High Intensity Objects (%),[2],33%
same,Population Membrane Permeable-Phenotype (%),[2],6%
same,Population Mitochondria Different-Phenotype (%),[2],6%
same,Population Mitotic Cells (%),[2],71%
same,Population Normal (%),[2],66%
same,Population Pyknosed Nuclei (%),[2],15%
same,Population Tubulin-Different-Phenotype (%),[2],6%
same,Total Cell Count,[2],69
same,Population Apoptotic (%),[3],76%
same,Population Fragmented Nuclei (%),[3],20%
same,Population Healthy Nuclei (%),[3],60%
same,Population Hoechst High Intensity Objects (%),[3],11%
same,Population Membrane Permeable-Phenotype (%),[3],7%
same,Population Mitochondria Different-Phenotype (%),[3],0%
same,Population Mitotic Cells (%),[3],23%
same,Population Normal (%),[3],88%
same,Population Pyknosed Nuclei (%),[3],18%
same,Population Tubulin-Different-Phenotype (%),[3],1%
same,Total Cell Count,[3],238
same,Population Apoptotic (%),[4],100%
same,Population Fragmented Nuclei (%),[4],57%
same,Population Healthy Nuclei (%),[4],35%
same,Population Hoechst High Intensity Objects (%),[4],30%
same,Population Membrane Permeable-Phenotype (%),[4],5%
same,Population Mitochondria Different-Phenotype (%),[4],5%
same,Population Mitotic Cells (%),[4],0%
same,Population Normal (%),[4],69%
same,Population Pyknosed Nuclei (%),[4],7%
same,Population Tubulin-Different-Phenotype (%),[4],5%
same,Total Cell Count,[4],82
same,Population Apoptotic (%),[5],77%
same,Population Fragmented Nuclei (%),[5],41%
same,Population Healthy Nuclei (%),[5],50%
same,Population Hoechst High Intensity Objects (%),[5],19%
same,Population Membrane Permeable-Phenotype (%),[5],8%
same,Population Mitochondria Different-Phenotype (%),[5],6%
same,Population Mitotic Cells (%),[5],22%
same,Population Normal (%),[5],80%
same,Population Pyknosed Nuclei (%),[5],7%
same,Population Tubulin-Different-Phenotype (%),[5],1%
same,Total Cell Count,[5],146
same,Population Apoptotic (%),[6],42%
same,Population Fragmented Nuclei (%),[6],44%
same,Population Healthy Nuclei (%),[6],36%
same,Population Hoechst High Intensity Objects (%),[6],30%
same,Population Membrane Permeable-Phenotype (%),[6],7%
same,Population Mitochondria Different-Phenotype (%),[6],7%
same,Population Mitotic Cells (%),[6],57%
same,Population Normal (%),[6],69%
same,Population Pyknosed Nuclei (%),[6],18%
same,Population Tubulin-Different-Phenotype (%),[6],14%
same,Total Cell Count,[6],55
same,Population Apoptotic (%),[7],65%
same,Population Fragmented Nuclei (%),[7],20%
same,Population Healthy Nuclei (%),[7],62%
same,Population Hoechst High Intensity Objects (%),[7],13%
same,Population Membrane Permeable-Phenotype (%),[7],5%
same,Population Mitochondria Different-Phenotype (%),[7],2%
same,Population Mitotic Cells (%),[7],34%
same,Population Normal (%),[7],86%
same,Population Pyknosed Nuclei (%),[7],17%
same,Population Tubulin-Different-Phenotype (%),[7],1%
same,Total Cell Count,[7],246
same,Population Apoptotic (%),[8],50%
same,Population Fragmented Nuclei (%),[8],54%
same,Population Healthy Nuclei (%),[8],37%
same,Population Hoechst High Intensity Objects (%),[8],30%
same,Population Membrane Permeable-Phenotype (%),[8],10%
same,Population Mitochondria Different-Phenotype (%),[8],5%
same,Population Mitotic Cells (%),[8],50%
same,Population Normal (%),[8],69%
same,Population Pyknosed Nuclei (%),[8],7%
same,Population Tubulin-Different-Phenotype (%),[8],10%
same,Total Cell Count,[8],73

# Reference: ChEMBL document CHEMBL4689842, “EUbOPEN Chemogenomics Library wave 1” (2021)
